The target of assay [1] is T1, Transient receptor potential cation channel subfamily A member 1 (Homo sapiens, UniProt O75762). Briefly: Antagonist activity at human TRPA1 expressed in human IMR90 cells assessed as inhibition of acrolein-induced calcium influx after 40 mins by fluorescence analysis.
In assay [2] the target is T1, Transient receptor potential cation channel subfamily A member 1. Briefly: Antagonist activity at human TRPA1 expressed in human IMR90 cells assessed as inhibition of acrolein-induced calcium influx at 30 uM after 40 mins by fluorescence analysis. Format: functional, cell-based. The following applies: IMR-90. The gist of the method:
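IMR90 fetal lung fibroblasts, which constitutively express human TRPA1, were grown in DMEM with 10% FBS and 2 mM L-glutamine at 37 °C under 5% CO₂, then plated on glass coverslips to 60% confluence. Cells were loaded with Fura-2 AM for 40 min at 37 °C in HEPES buffer (pH 7.4, 0.1% BSA). Single-cell F340/F380 ratio was recorded during acrolein challenge in the presence of antagonist. %inhibition is mean ± SEM from ≥25 cells across three experiments; IC₅₀ (with CI) comes from a variable-slope sigmoidal fit.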

For assay [3], the target named is Transient receptor potential cation channel subfamily A member 1 (Rattus norvegicus) (UniProt Q6RI86). Kind of assay: Antagonist activity at Sprague-Dawley rat TRPA1 expressed in rat DRG neurons assessed as inhibition of acrolein-induced calcium influx at 3 uM after 40 mins by fluorescence analysis. Format: functional. The gist of the method:
(§1)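 DRG neurons came from male Sprague–Dawley rats (100 g). Ganglia were digested in HBSS with collagenase 1A (2 mg/ml) and trypsin (1 mg/ml) for 35 min at 37 °C, dissociated through 23–25 G needles in medium with 10% FBS and 10% horse serum, then filtered and centrifuged. Neurons were loaded with Fura-2 AM for 40 min at 37 °C in HEPES buffer (pH 7.4). F340/F380 was recorded under acrolein with antagonist present. %inhibition is mean ± SEM from ≥20 neurons across three experiments; IC₅₀ comes from a variable-slope sigmoidal fit.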

The target is the same in assay [4]. Kind of assay: Antagonist activity at Sprague-Dawley rat TRPA1 expressed in rat DRG neurons assessed as inhibition of acrolein-induced calcium influx at 30 uM after 40 mins by fluorescence analysis. Format: functional. The gist of the method: as §1
The target is the same in assay [5]. Briefly: (§2) Antagonist activity at Sprague-Dawley rat TRPA1 expressed in rat DRG neurons assessed as inhibition of acrolein-induced calcium influx after 40 mins by fluorescence analysis. Format: functional. A digest of the protocol:
as §1

Assay [6] concerns the target Transient receptor potential cation channel subfamily A member 1 (Rattus norvegicus, UniProt Q6RI86). The description is as §2. Format: functional. A digest of the protocol:
as §1

In assay [7] the target is Transient receptor potential cation channel subfamily V member 1 (Rattus norvegicus) (UniProt O35433). Briefly: Antagonist activity at Sprague-Dawley rat TRPV1 expressed in rat DRG neurons assessed as inhibition of capsaicin-induced calcium influx after 40 mins by fluorescence analysis. Format: functional.
Chain of Transient receptor potential cation channel subfamily V member 1 (Rattus norvegicus) (O35433 whole entry): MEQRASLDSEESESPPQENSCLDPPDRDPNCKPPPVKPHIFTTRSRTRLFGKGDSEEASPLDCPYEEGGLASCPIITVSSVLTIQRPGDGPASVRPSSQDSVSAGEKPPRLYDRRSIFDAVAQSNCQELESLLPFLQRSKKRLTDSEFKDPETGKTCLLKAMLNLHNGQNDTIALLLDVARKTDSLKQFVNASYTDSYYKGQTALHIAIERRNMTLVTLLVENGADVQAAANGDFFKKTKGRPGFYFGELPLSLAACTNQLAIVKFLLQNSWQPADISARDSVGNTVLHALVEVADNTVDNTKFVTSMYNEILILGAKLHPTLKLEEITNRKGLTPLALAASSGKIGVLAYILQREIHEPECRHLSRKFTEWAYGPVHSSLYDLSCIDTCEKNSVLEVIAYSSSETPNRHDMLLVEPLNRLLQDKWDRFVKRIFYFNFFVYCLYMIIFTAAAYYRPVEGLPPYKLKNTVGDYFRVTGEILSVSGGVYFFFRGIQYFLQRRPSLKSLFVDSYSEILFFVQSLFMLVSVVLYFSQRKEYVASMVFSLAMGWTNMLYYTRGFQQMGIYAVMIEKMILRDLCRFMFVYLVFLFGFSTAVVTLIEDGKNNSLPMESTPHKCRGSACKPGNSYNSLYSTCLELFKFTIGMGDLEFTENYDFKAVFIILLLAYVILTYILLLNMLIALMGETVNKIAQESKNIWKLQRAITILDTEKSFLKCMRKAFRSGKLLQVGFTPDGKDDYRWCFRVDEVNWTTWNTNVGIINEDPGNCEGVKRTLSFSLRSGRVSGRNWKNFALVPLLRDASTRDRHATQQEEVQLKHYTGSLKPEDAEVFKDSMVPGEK
Assay [8] has as its target T1, Transient receptor potential cation channel subfamily A member 1. Briefly: Antagonist activity at human TRPA1 expressed in human IMR90 cells assessed as inhibition of acrolein-induced calcium influx at 3 uM after 40 mins by fluorescence analysis. Format: functional, cell-based. The conditions noted are these: IMR-90.
Assay [9] has the same target. Briefly: Antagonist activity at human TRPA1 expressed in CHO cells assessed as inhibition of calcium influx. Format: functional, cell-based.
Assay [10] has the same target. The following applies: IMR-90, 1 uM.

Each structure is given as a SMILES string. pIC50: −log10 of the molar value. Activity calls are given as the source filed them. No cut-off for these calls is given here.

Broadly, the pIC50 is the negative decadic logarithm of the IC50, by convention in mol/L. As a reminder, the inhibition is the share of the control response that was lost under treatment.

Chain of Transient receptor potential cation channel subfamily A member 1 (Rattus norvegicus) (Q6RI86 whole entry): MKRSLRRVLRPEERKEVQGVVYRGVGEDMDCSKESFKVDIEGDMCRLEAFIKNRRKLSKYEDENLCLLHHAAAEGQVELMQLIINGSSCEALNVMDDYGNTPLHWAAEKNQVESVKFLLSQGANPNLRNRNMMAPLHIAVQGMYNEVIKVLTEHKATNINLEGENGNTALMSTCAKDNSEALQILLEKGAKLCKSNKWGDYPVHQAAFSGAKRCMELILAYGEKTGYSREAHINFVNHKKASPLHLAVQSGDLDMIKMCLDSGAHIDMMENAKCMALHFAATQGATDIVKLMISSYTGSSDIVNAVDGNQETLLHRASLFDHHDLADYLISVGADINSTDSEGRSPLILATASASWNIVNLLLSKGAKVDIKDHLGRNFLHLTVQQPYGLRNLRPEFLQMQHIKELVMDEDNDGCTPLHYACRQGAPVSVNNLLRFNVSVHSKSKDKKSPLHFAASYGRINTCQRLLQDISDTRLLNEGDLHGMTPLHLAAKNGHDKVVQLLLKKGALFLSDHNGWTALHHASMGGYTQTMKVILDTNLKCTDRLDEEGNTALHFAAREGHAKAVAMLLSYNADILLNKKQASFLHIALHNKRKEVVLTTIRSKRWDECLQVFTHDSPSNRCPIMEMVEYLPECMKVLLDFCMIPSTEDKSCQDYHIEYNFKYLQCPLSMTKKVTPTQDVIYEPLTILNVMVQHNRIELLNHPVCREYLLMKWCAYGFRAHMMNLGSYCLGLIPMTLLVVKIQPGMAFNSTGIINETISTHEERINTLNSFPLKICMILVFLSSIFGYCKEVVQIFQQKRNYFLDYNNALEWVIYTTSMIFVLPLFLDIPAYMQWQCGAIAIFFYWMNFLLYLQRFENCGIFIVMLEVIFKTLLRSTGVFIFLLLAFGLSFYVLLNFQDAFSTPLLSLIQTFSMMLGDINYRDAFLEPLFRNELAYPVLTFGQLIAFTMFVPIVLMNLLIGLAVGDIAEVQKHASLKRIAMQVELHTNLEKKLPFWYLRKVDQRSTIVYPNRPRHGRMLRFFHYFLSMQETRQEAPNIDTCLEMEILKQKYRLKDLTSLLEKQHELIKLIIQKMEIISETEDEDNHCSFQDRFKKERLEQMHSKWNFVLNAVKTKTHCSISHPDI
Chain of Transient receptor potential cation channel subfamily A member 1 (Rattus norvegicus, UniProt Q6RI86) (Q6RI86 whole entry): as above
T1 sequence (O75762 whole entry): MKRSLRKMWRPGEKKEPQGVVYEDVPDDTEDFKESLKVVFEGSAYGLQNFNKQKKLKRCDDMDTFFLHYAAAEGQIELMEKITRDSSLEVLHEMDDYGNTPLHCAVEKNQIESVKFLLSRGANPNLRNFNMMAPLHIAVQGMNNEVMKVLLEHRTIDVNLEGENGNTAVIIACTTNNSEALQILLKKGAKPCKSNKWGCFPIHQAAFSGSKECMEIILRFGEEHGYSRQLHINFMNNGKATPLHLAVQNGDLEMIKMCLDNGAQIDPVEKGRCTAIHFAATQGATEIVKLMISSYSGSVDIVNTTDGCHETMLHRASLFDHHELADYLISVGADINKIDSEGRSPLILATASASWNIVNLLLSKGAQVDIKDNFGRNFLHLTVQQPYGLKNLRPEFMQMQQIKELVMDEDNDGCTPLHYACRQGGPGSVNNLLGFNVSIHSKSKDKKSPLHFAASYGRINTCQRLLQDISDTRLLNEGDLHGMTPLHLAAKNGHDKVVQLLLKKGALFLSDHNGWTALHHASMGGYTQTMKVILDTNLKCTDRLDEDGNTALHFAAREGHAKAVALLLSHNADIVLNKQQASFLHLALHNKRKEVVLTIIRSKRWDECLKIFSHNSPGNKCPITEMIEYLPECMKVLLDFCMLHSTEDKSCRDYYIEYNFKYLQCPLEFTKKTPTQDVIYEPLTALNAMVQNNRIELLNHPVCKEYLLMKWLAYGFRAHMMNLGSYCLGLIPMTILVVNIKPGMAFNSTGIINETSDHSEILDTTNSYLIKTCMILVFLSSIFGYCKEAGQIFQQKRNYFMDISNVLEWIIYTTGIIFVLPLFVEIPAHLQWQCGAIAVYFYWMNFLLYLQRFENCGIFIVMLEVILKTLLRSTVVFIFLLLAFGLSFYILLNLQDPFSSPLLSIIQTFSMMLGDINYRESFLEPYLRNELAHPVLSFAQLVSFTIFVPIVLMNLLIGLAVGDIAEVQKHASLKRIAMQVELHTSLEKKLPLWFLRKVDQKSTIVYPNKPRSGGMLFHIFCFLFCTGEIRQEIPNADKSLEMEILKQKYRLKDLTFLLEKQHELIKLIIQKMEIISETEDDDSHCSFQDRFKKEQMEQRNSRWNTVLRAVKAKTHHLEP

For `Cn1c(=O)c2c(ccn2CC(=O)Nc2nc(-c3ccc(F)c(C(F)(F)F)c3)cs2)n(C)c1=O`, the pIC50 in assay [1] and in assay [6] was 5.89 throughout. Besides, the inhibition was 99.3% in [2]; 80.6% in assay [3]; 99.6% in assay [4]; “Dose-dependent effect” in assay [5]; 76.1% in assay [8]. In addition, the inhibition result in assay [7] is “inactive”.

`Cn1c(=O)c2c(ccn2CC(=O)Nc2nc(-c3ccc(C(F)(F)F)cc3)cs2)n(C)c1=O`: the inhibition was 58.3% in assay [3] and 80.2% in assay [4].

Turning to `Cn1c(=O)c2c(ccn2CC(=O)Nc2ccc(I)cc2)n(C)c1=O`, the inhibition in [3] came to 12.4%; in assay [4], 85.4%.

As to `Cn1c(=O)c2c(ccn2CC(=O)Nc2ccc(F)c(F)c2)n(C)c1=O`, in assay [2], the inhibition was less than 50%.

Turning to `CCCCCCc1ccc(-c2csc(NC(=O)Cn3ccc4c3c(=O)n(C)c(=O)n4C)n2)cc1`, the inhibition was 92.4% in [3] and 99.4% in [4].

Turning to `Cn1c(=O)c2c(ccn2CC(=O)Nc2ccc(SC(F)(F)F)cc2)n(C)c1=O`, the inhibition in assay [2] is less than 50%.

In the case of `COc1ccc(NC(=O)Cn2ccc3c2c(=O)n(C)c(=O)n3C)cc1`, the inhibition in assay [2] was less than 50%.

In the case of `CC(=C\c1ccc(Cl)cc1)/C(C)=N/O` [AP18 5], the pIC50 in assay [1] was 5.66; in assay [6], 5.47. The inhibition in assay [2] was determined as 98.9%; in assay [3], 45.2%; in [4], 90.1%; in assay [8], 69.1%. The inhibition entry in assay [7] was “inactive”.

With `Cn1c(=O)c2c(ccn2CC(=O)Nc2ccc(C(C)(C)C)cc2)n(C)c1=O`, the inhibition in [3] turned out to be 10.7%; in assay [4], 95.8%.

Turning to `Cn1c(=O)c2c(ccn2CC(=O)Nc2ccc(N3CCOCC3)cc2)n(C)c1=O`, the inhibition in [2] was less than 50%.

`Cn1c(=O)c2c(ccn2CC(=O)NC23CC4CC(CC(C4)C2)C3)n(C)c1=O`: the inhibition in assay [2] is less than 50%.

Take `Cn1c(=O)c2c(ccn2CC(=O)NCCc2ccccc2)n(C)c1=O`: in assay [2], the inhibition is less than 50%.

`Cn1c(=O)c2c(ccn2CC(=O)Nc2cccc(I)c2)n(C)c1=O`: the inhibition in assay [2] was less than 50%.

In the case of `Cn1c(=O)c2c(ccn2CC(=O)Nc2ccc(OC(F)(F)F)cc2)n(C)c1=O`, the figures for the inhibition in [3] and in assay [4] were 36.8% and 99.5%, respectively.

For `Cn1c(=O)c2c(ccn2CC(=O)Nc2ccc(S(=O)(=O)NCc3ccccc3)cc2)n(C)c1=O`, the inhibition in assay [2] was less than 50%.

For the molecule `CCCCc1ccc(NC(=O)Cn2ccc3c2c(=O)n(C)c(=O)n3C)cc1`, the pIC50 in assay [1] is 5.96. Further, the inhibition in assay [2] turned out to be 99%; in [3], 94.4%; in [4], 97.1%; in assay [8], 93.5%.

Turning to `Cn1c(=O)c2c(ccn2CC(=O)NCc2ccccc2)n(C)c1=O`, the inhibition in assay [2] was less than 50%.

Regarding `Cn1c(=O)c2c(ccn2CC(=O)NCCCc2ccccc2)n(C)c1=O`, in assay [2], the inhibition is less than 50%.

Regarding `Cn1c(=O)c2c(ccn2CC(=O)Nc2nc(-c3ccccc3)cs2)n(C)c1=O`, the inhibition in [2] was less than 50%.

For the molecule `COc1cccc(C2NC(=S)NC3=C2C(=O)c2ccccc23)c1` (centres undefined), the negative logarithm of the IC50 (pIC50) in [1] is 5.82; in [6] it was 5.47; in [9] it was 6.89. The inhibition came out at 98.8% in assay [2], 40.2% in assay [3], 99.5% in assay [4] and 83.1% in assay [8]. In assay [7], the inhibition entry was “inactive”.

As to `CCCCCCc1ccc(NC(=O)Cn2ccc3c2c(=O)n(C)c(=O)n3C)cc1`, the inhibition in [3] was found to be 35.5%; in assay [4], 93.3%.

As to `Cn1c(=O)c2c(ccn2CC(=O)Nc2ccc(C(F)(F)F)cc2)n(C)c1=O`, the negative-log IC50 (pIC50) in assay [1] was 6.40; in [6] it was 5.55. In addition, the inhibition is 99.1% in assay [2]; 58.8% in assay [3]; 99.7% in assay [4]; “Dose-dependent effect” in assay [5]; 99% in assay [8]; 88.7% in [10]. The inhibition entry in [7] is “inactive”.

Regarding `Cn1c(=O)c2c(ccn2CC(=O)Nc2nc(-c3ccc(F)cc3)cs2)n(C)c1=O`, the negative-log IC50 (pIC50) in [1] was 5.39. Also, the inhibition in [2] came to 82.8%; in [3], 3.6%; in assay [4], 99.2%; in assay [8] it was 47.9%.

`Cn1c(=O)c2c(ccn2CC(=O)Nc2ccc(F)cc2F)n(C)c1=O`: the inhibition in [2] was less than 50%.

Take `Cn1c(=O)c2c(ccn2CC(=O)Nc2nc(-c3ccc(I)cc3)cs2)n(C)c1=O`: the inhibition in [2] is less than 50%.

Consider `Cc1ccc(CNC(=O)Cn2ccc3c2c(=O)n(C)c(=O)n3C)cc1`, for which the inhibition in [2] was less than 50%.

Turning to `Cn1c(=O)c2c(ccn2CC(=O)Nc2ccc(C3CCCCC3)cc2)n(C)c1=O`, the inhibition in assay [2] is less than 50%.

On to `CC(C)c1ccc(NC(=O)Cn2ccc3c2c(=O)n(C)c(=O)n3C)cc1`, for which the inhibition in [2] is less than 50%.

On to `CCN(CC)S(=O)(=O)c1ccc(NC(=O)Cn2ccc3c2c(=O)n(C)c(=O)n3C)cc1`, for which, in [2], the inhibition was less than 50%.

In the case of `Cn1c(=O)c2c(ccn2CC(=O)Nc2ccc(Cl)cc2)n(C)c1=O`, the inhibition in assay [2] is less than 50%.

On to `CC(C)c1ccc(NC(=O)Cn2cnc3c2c(=O)n(C)c(=O)n3C)cc1`, for which the inhibition in assay [2] turned out to be 97.5%; in [3] it was 80.7%; in assay [4], 99.8%; in assay [8] it was 73.2%. Besides, the negative-log IC50 (pIC50) in [6] is 5.68. For the same molecule, the inhibition result in [7] is “inactive”.

As for `CN(C(=O)Cn1ccc2c1c(=O)n(C)c(=O)n2C)c1ccc(F)cc1`, the inhibition in [2] was less than 50%.

Source of the values: ChEMBL document CHEMBL1944607, “7-Substituted-pyrrolo[3,2-d]pyrimidine-2,4-dione derivatives as antagonists of the transient receptor potential ankyrin 1 (TRPA1) channel: a promising approach for treating pain and inflammation” (Bioorg Med Chem, 2012).
